IC50, Activity and inhibition data for 20 molecules are collected here from ChEMBL document CHEMBL1142567, “Inhibition of leukotriene biosynthesis by stilbenoids from Stemona species” (J Nat Prod, 2005).

The source made the active and inactive calls. The rule behind the calls is not given here.

Format in all cases: functional
Experiment [1] can be described thus: Ex vivo inhibition of leukotriene formation in calcium ionophore activated human neutrophilic granulocyte by ELISA. Put shortly:
(§1)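 Human neutrophil granulocytes carrying 5-LOX activity, isolated by sedimentation rate and lysis tolerance. Cells activated with calcium ionophore, then incubated with test sample and arachidonic acid. Reaction stopped with formic acid and centrifuged. Supernatant diluted 50-fold; LTB4 measured by competitive EIA (18 h, 4 °C; Ellman's development; 412 nm). Samples tested at 50, 25, 10, 5 and 1 µM in duplicate. Inhibition given as percent of control; IC50 by probit-log analysis. Trypan blue viability check.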

The next experiment is filed under the species Homo sapiens. The experiment can be described thus: (§2) Ex vivo inhibition of leukotriene formation in calcium ionophore activated human neutrophilic granulocyte at 50 uM by ELISA. Put shortly: as §1
Background: In an ELISA, binding on a coated surface is turned into a signal by an enzyme label.

The nature of experiment [2]: Ex vivo inhibition of leukotriene formation in calcium ionophore activated human neutrophilic granulocyte at 25 uM by ELISA. Summed up:
as §1

Experiment [3] in a line: as §2. Put shortly:
as §1

For the molecule `COc1cc(-c2cc3c(O)c(C)ccc3o2)c(C)c(O)c1C` [STEMOFURAN G], the IC50 – broadly, the concentration at which inhibition is half-maximal – in experiment [1] worked out at 3.7 µM.

With `CC[C@@H]1[C@H]2CCCCN3[C@H]2[C@H](C[C@H]3[C@@H]2C[C@H](C)C(=O)O2)[C@@H]2[C@H]1OC(=O)[C@H]2C` [TUBEROSTEMONINE], the IC50 in experiment [1] was above 50 µM. Besides, the result in the experiment listed under Homo sapiens was inactive.

With `COc1c(O)ccc2c1CCc1c(C)c(O)c(C)c(OC)c1-2` [STEMANTHRENE C], the inhibition (in general, the change of the read-out against control, counted positive when it falls) at 25 µM in experiment [2] came to 100%.

For the molecule `Oc1ccc(/C=C/c2cc(O)cc(O)c2)cc1` [RESVERATROL], the IC50 in experiment [1] is above 50 µM. Moreover, in experiment [3], the inhibition at 50 µM is below 10%.

For `COc1cc2c(c(O)c1C)-c1ccc(O)c(OC)c1CC2` [STEMANTHRENE B], in experiment [2], the inhibition at 25 µM is 100%.

Regarding `Cc1c(O)cc(CCc2ccccc2)cc1O` [STILBOSTEMIN B], the IC50 in experiment [1] is above 50 µM. In addition, the inhibition at 50 µM in experiment [3] is 10%.

Turning to `COc1cc(O)cc(-c2cc3c(O)cccc3o2)c1` [STEMOFURAN B], the IC50 in experiment [1] came out at 23.3 µM.

As for `COc1cc(O)c(C)c2c1-c1ccc(O)c(OC)c1CC2` [STEMANTHRENE D], the IC50 in experiment [1] came to 4.8 µM.

For `COc1ccccc1CCc1cc(O)c(C)c(O)c1` [STILBOSTEMIN D], the IC50 in experiment [1] was above 50 µM. In addition, the inhibition at 50 µM in experiment [3] is below 10%.

For `Oc1cc(O)cc(CCc2ccccc2)c1` [DIHYDROPINOSYLVIN], the IC50 in experiment [1] is above 50 µM. Moreover, the inhibition at 50 µM in experiment [3] worked out at 10%.

Take `COc1cc(O)c(C)c(-c2cc3c(O)cccc3o2)c1` [STEMOFURAN D]: the concentration for half-maximal inhibition (IC50) in experiment [1] was 30.3 µM.

In the case of `CC(c1cc2ccccc2s1)N(O)C(N)=O` (centres undefined) [ZILEUTON], in experiment [1], the IC50 worked out at 10.4 µM.

With `COc1ccccc1CCc1cc(O)cc(O)c1` [STILBOSTEMIN A], in experiment [1], the IC50 was above 50 µM. In experiment [3], the inhibition at 50 µM is below 10%.

In the case of `CC[C@@H]1[C@H]2CCCCN3[C@H]2[C@@H](C[C@H]3[C@@H]2C[C@H](C)C(=O)O2)[C@H]2[C@@H]1OC(=O)[C@H]2C` [NEOTUBEROSTEMONINE], in experiment [1], the IC50 is above 50 µM. For the same molecule, in the experiment listed under Homo sapiens, the outcome was inactive.

For the molecule `COc1cc(O)c(C)c(CCc2cccc(O)c2OC)c1` [STILBOSTEMIN F], in experiment [1], the IC50 is above 50 µM. Also, in experiment [3], the inhibition at 50 µM is below 10%.

Take `COc1c(O)ccc2c1CCc1cc(O)c(C)c(OC)c1-2` [STEMANTHRENE A]: the IC50 in experiment [1] was found to be 8.5 µM.

In the case of `COc1cc(CCc2cccc(O)c2OC)cc(O)c1C` [STILBOSTEMIN G], the IC50 in experiment [1] amounted to 25.8 µM.

As for `Cc1c(O)cc(-c2cc3ccccc3o2)cc1O` [STEMOFURAN C], the IC50 in experiment [1] was above 50 µM. In experiment [3], the inhibition at 50 µM is 10%.

Turning to `Oc1cc(O)cc(/C=C/c2ccccc2)c1` [PINOSYLVIN], the IC50 in experiment [1] was 22.7 µM.

`COc1cc(-c2cc3c(O)cccc3o2)c(C)c(OC)c1C` [STEMOFURAN J]: the IC50 in experiment [1] was 26.3 µM.
